ChEMBL document CHEMBL1122083, “Isoxazolidine-3,5-diones as lens aldose reductase inhibitors” (J Med Chem, 1982)

What was measured:
[1] = biological target: Aldo-keto reductase family 1 member B1 (Rattus norvegicus) (UniProt P07943); test: Inhibition of rat lens aldose reductase at 50 uM
In short: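 Enzyme partially purified from rat lenses. Each compound was tested at a single concentration of 50 μM, and percent inhibition was determined by the Hayman and Kinoshita method.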

[2] = pKa value for the compound was determined; type: physicochemical

Row | SMILES | inhibition [1] [%] | pKa [2]
1 | O=C1NOC(=O)C1CCS(=O)(=O)c1ccccc1 (configuration not stated) | 32 | 
2 | COc1ccccc1C1C(=O)NOC1=O (configuration not stated) | 0 | 
3 | O=C1NOC(=O)C1c1cccnc1 (configuration not stated) | 37 | 
4 | O=C1NOC(=O)C12Cc1cccc3cccc(c13)C2 | 5.1 | 
5 | COc1cccc(C2C(=O)NOC2=O)c1 (configuration not stated) | 75 | 
6 | O=C1NOC(=O)C1CCOc1ccccc1 (configuration not stated) | 35 | 
7 | CC(=O)Nc1ccc(C2(C)C(=O)NOC2=O)cc1 (configuration not stated) | 16 | 
8 | O=C1NOC(=O)C1c1ccccn1 (configuration not stated) | 6.5 | 
9 | O=C1NOC(=O)C1c1ccccc1C(F)(F)F (configuration not stated) | 80 | 
10 | O=C(O)CN1C(=O)c2cccc3cccc(c23)C1=O | 87 | 
11 | O=C1NC(=O)[C@@]2(CCOc3ccc(F)cc32)N1 [SORBINIL] |  | 7.85
12 | O=C1NOC(=O)C1CC[S+]([O-])c1ccccc1 (configuration not stated) | 19 | 
